The values below come from ChEMBL document CHEMBL3853316 (J Med Chem, 2016).

Molecules are shown by their SMILES.

What is called half-life is how long it takes for the measured level to halve. A low value points to fast loss. What is called bioavailability is dose-corrected exposure relative to a reference, in per cent. Higher therefore signals good availability. As usually defined, the pKa is the pH at which an ionisable group is half protonated. Lower therefore signals a stronger acid or weaker base.

Data set [1] in a line: Half life in human liver microsomes. In kind it is ADME. (Liver microsomes are a subcellular fraction often used to study metabolism.)
Data set [2] is described as follows: Half life in dog liver microsomes. Format: ADME, Canis lupus familiaris.
Data set [3] can be described thus: Half life in rat liver microsomes. Format: ADME.
Data set [4] can be described thus: Oral bioavailability in dog at 1 mg/kg. In kind it is ADME, organism-based, Canis lupus familiaris. As to conditions: in vivo. In outline: (§1)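 Dogs (n = 3) were dosed at 0.2 mg/kg iv and 1.0 mg/kg po for pharmacokinetic parameters.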
A short description of data set [5]: Dissociation constant, pKa of the compound in methanol/water by spectrophotometric titration method. Format: physicochemical.
The nature of data set [6]: Clearance in dog at 0.2 mg/kg, iv and 1 mg/kg, po. In kind it is ADME, organism-based, Canis lupus familiaris. As to conditions: in vivo. Put shortly: as §1
A short description of data set [7]: Volume of distribution at steady state in dog at 0.2 mg/kg, iv and 1 mg/kg, po. Format: ADME, organism-based, Canis lupus familiaris. The note with it: in vivo, read-out: Vdss. Put shortly: as §1
Data set [8] can be described thus: Half life in dog at 0.2 mg/kg, iv and 1 mg/kg, po. As to conditions: in vivo. Format: ADME, organism-based, Canis lupus familiaris. Put shortly: as §1

`Cc1cc2ccc1[C@@H](C)COC(=O)Nc1ccc(S(=O)(=O)C3CC3)c(c1)CN(C)C(=O)[C@@H]2Nc1ccc2c(N)ncc(F)c2c1`: the half-life in data set [1] was 45 min; in data set [2] it was 26 min; in data set [3], 1.9 min; in data set [8] it was 480 min. The same compound came in with a bioavailability in data set [4] of 40%. The compound also registered a pKa in data set [5] of 7.1. The compound also displayed a clearance in data set [6] of 8 mL/min/kg. The Vd in data set [7] was found to be 5 L/kg.

Take `Cc1cc2ccc1[C@@H](C)COC(=O)Nc1ccc(OC(F)(F)F)c(c1)CN(C)C(=O)[C@@H]2Nc1ccc2c(N)nccc2c1`: the half-life is 130 min in data set [1], 140 min in data set [2] and 37 min in data set [3]. Further, in data set [4], the bioavailability is 22%.

Regarding `Cc1cc2ccc1[C@@H](C)COC(=O)Nc1ccc(S(=O)(=O)C3CC3)c(c1)CN(C)C(=O)[C@@H]2Nc1cc2ccnc(N)c2cc1F`, the half-life in data set [1] is 95 min; in data set [2] it was 7 min; in data set [3], 10 min; in data set [8] it was 360 min. Further, the bioavailability in data set [4] was less than 1%. The compound also displayed a clearance in data set [6] of 11 mL/min/kg. Besides, the Vd in data set [7] was found to be 4 L/kg.

`Cc1cc2ccc1[C@@H](C)COC(=O)Nc1ccc(S(=O)(=O)C3CC3)c(c1)CN(C)C(=O)[C@@H]2Nc1cc(F)c2c(N)nccc2c1`: the half-life in data set [1] was 120 min; in data set [2] it was 39 min; in data set [3] it was 3.3 min; in data set [8], 480 min. The compound also returned a bioavailability in data set [4] of 24%. In data set [5], this compound gave a pKa of 8. In data set [6], this compound had a clearance of 13 mL/min/kg. In addition, the Vd in data set [7] is 8 L/kg.

Consider `Cc1cc2ccc1[C@@H](C)COC(=O)Nc1ccc(S(=O)(=O)C3CC3)c(c1)CN(C)C(=O)[C@@H]2Nc1ccc2c(N)nccc2c1`, for which the half-life is greater than 120 min in data set [1], 110 min in data set [2] and 12 min in data set [3]. The bioavailability in data set [4] worked out at 1%. In data set [5], the pKa was 8.7.
